Reference: ChEMBL document CHEMBL5136969, “A niclosamide-tobramycin hybrid adjuvant potentiates cefiderocol against P. aeruginosa” (2021)
Values after ≈ are worked out from the molar mass of the structure shown. Active and inactive are the calls of the source.

What was measured:
Acinetobacter baumannii [1] = assay: Potentiation of vancomycin-induced antibiotic activity against Acinetobacter baumannii ATCC 17978 assessed as MIC fold reduction at 8 ug/ml after 18 hrs by microbroth dilution method; format: functional; conditions: dose 8 µg/ml
Pseudomonas aeruginosa [2] = assay: Potentiation of tobramycin-induced antibiotic activity against Pseudomonas aeruginosa PAO1 assessed as MIC fold reduction at 8 ug/ml after 18 hrs by microbroth dilution method; format: functional; conditions: dose 8 µg/ml
Pseudomonas aeruginosa [3] = assay: Potentiation of cefiderocol-induced antibiotic activity against Pseudomonas aeruginosa PAO1 assessed as MIC fold reduction at 8 ug/ml after 18 hrs by microbroth dilution method; format: functional; conditions: dose 8 µg/ml
Summary of the method: (§1)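 Initial screen in MHB using a fixed 8 μg mL−1 of adjuvant combined with each antibiotic under 2-fold dilution. Broth microdilution used about 5 × 10^5 CFU/mL at 37 °C for 18 h, with visible turbidity read and confirmed at 590 nm. Fold-potentiation = antibiotic MIC alone ÷ antibiotic MIC with adjuvant.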

Pseudomonas aeruginosa [4] = assay: Potentiation of ceftolozane-induced antibiotic activity against Pseudomonas aeruginosa PAO1 assessed as MIC fold reduction at 8 ug/ml after 18 hrs by microbroth dilution method; format: functional; conditions: dose 8 µg/ml
Summary of the method: (§2)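 Adjuvant held at a fixed 8 μg/mL while the antibiotic was 2-fold serially diluted in Mueller-Hinton broth (MHB), per CLSI microbroth dilution. Overnight cultures were adjusted in saline to 0.5 McFarland, then diluted 1:50 in MHB to about 5 × 10^5 CFU/mL final, and incubated 18 h at 37 °C. MIC was the lowest concentration with no visible turbidity, confirmed at 590 nm. Fold potentiation = MIC alone / MIC with adjuvant.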

Acinetobacter baumannii [5] = assay: Potentiation of ceftolozane-induced antibiotic activity against Acinetobacter baumannii ATCC 17978 assessed as MIC fold reduction at 8 ug/ml after 18 hrs by microbroth dilution method; format: functional; conditions: dose 8 µg/ml; summary of the method: as §2
Acinetobacter baumannii [6] = assay: Potentiation of pleuromutilin-induced antibiotic activity against Acinetobacter baumannii ATCC 17978 assessed as MIC fold reduction at 8 ug/ml after 18 hrs by microbroth dilution method; format: functional; conditions: dose 8 µg/ml
Staphylococcus aureus = assay: Antibacterial activity against methicillin-resistant Staphylococcus aureus ATCC 33592 assessed as reduction in bacterial growth after 18 hrs by microbroth dilution method; format: functional
Summary of the method: (§3)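 Broth microdilution per CLSI in Mueller-Hinton broth (MHB). Overnight cultures were adjusted to 0.5 McFarland in saline, diluted 1:50 in MHB, and added at about 5 × 10^5 CFU/mL final to equal volumes of 2-fold serial dilutions of agent. Incubation was 18 h at 37 °C. MIC was the lowest concentration with no visible turbidity, confirmed by absorbance at 590 nm.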

Pseudomonas aeruginosa [7] = assay: Potentiation of ceftazidime-induced antibiotic activity against MDR clinical isolate Pseudomonas aeruginosa PA260 assessed as MIC fold reduction at 8 ug/ml after 18 hrs by microbroth dilution method; format: functional, organism-based; conditions: dose 8.0 µg/ml; summary of the method: as §2
Pseudomonas aeruginosa [8] = assay: Potentiation of cefiderocol-induced antibiotic activity against MDR clinical isolate Pseudomonas aeruginosa PA260 assessed as MIC fold reduction at 8 ug/ml after 18 hrs by microbroth dilution method; format: functional, organism-based; conditions: dose 8.0 µg/ml; summary of the method: as §1
Pseudomonas aeruginosa [9] = assay: Antibacterial activity against colistin-resistant clinical isolate Pseudomonas aeruginosa PA91433 assessed as reduction in bacterial growth after 18 hrs by microbroth dilution method; format: functional; summary of the method: as §3
Pseudomonas aeruginosa [10] = assay: Antibacterial activity against colistin-resistant clinical isolate Pseudomonas aeruginosa PA114228 assessed as reduction in bacterial growth after 18 hrs by microbroth dilution method; format: functional; summary of the method: as §3
Pseudomonas aeruginosa [11] = assay: Antibacterial activity against colistin-resistant clinical isolate Pseudomonas aeruginosa PA101243 assessed as reduction in bacterial growth after 18 hrs in presence of cefiderocol by microbroth dilution method; format: functional
Summary of the method: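 Checkerboard in MHB (iron-replete, not iron-depleted CAMHB). Cefiderocol was 2-fold serially diluted along one axis and the adjuvant along the other. Inoculum was 0.5 McFarland diluted 1:50, about 5 × 10^5 CFU/mL final. Incubation was 18 h at 37 °C, with turbidity read visually and confirmed at 590 nm. FIC was the MIC in combination over the MIC alone for each agent, and the FIC index was their sum. Cut-offs were ≤0.5 synergy, >0.5–4 additive, >4 antagonism.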

Pseudomonas aeruginosa [12] = assay: Antibacterial activity against MDR clinical isolate Pseudomonas aeruginosa PA260 assessed as potentiation of cefiderocol antibacterial activity by measuring FIC index after 18 hrs by microbroth dilution method; format: functional
Summary of the method: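 Checkerboard in MHB. Cefiderocol was 2-fold serially diluted along one axis and the adjuvant along the other. Inoculum was prepared from 0.5 McFarland saline suspensions diluted 1:50 in MHB, giving about 5 × 10^5 CFU/mL final. Plates ran 18 h at 37 °C, with turbidity confirmed at 590 nm. FIC = combination MIC ÷ MIC alone for each agent, and FIC index = sum of both. Interpretation: ≤0.5 synergy, >0.5–4 additive, >4 antagonism.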

Escherichia coli [13] = assay: Antibacterial activity against Escherichia coli 107115 assessed as reduction in bacterial growth after 18 hrs by microbroth dilution method; format: functional
Summary of the method: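 CLSI microbroth dilution in MHB. Overnight cultures were adjusted to 0.5 McFarland in saline, diluted 1:50, and inoculated at about 5 × 10^5 CFU/mL. Agents were 2-fold serially diluted and incubated 18 h at 37 °C. MIC is the lowest concentration without visible turbidity, confirmed by absorbance at 590 nm. Medium with and without cells served as controls.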

Klebsiella pneumoniae = assay: Antibacterial activity against Klebsiella pneumoniae KP113254 assessed as reduction in bacterial growth after 18 hrs by microbroth dilution method; format: functional
Summary of the method: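 CLSI broth microdilution. Overnight cultures were adjusted in saline to 0.5 McFarland, diluted 1:50 in Mueller-Hinton broth (MHB), and inoculated at about 5 × 10^5 CFU/mL. Agents were 2-fold serially diluted in MHB, mixed 1:1 with inoculum, and held at 37 °C for 18 h. MIC was the lowest concentration with no visible turbidity, confirmed at 590 nm.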

Escherichia coli [14] = assay: Antibacterial activity against Escherichia coli 107115 assessed as reduction in bacterial growth after 18 hrs in presence of cefiderocol by microbroth dilution method; format: functional
Summary of the method: (§4)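 Checkerboard in Mueller-Hinton broth: cefiderocol 2-fold diluted on one axis, adjuvant 2-fold on the other. Overnight cultures were adjusted to 0.5 McFarland in saline, diluted 1:50 in MHB, and inoculated at about 5 × 10^5 CFU/mL. Incubation was 18 h at 37 °C. Turbidity was read visually and confirmed at 590 nm. FIC index = FIC of antibiotic + FIC of adjuvant; ≤0.5 synergy, >4 antagonism.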

Escherichia coli [15] = assay: Antibacterial activity against Escherichia coli 94393 assessed as reduction in bacterial growth after 18 hrs in presence of cefiderocol by microbroth dilution method; format: functional; summary of the method: as §4
Escherichia coli [16] = assay: Antibacterial activity against Escherichia coli 94474 assessed as reduction in bacterial growth after 18 hrs in presence of cefiderocol by microbroth dilution method; format: functional; summary of the method: as §4
Enterobacter cloacae [17] = assay: Antibacterial activity against Enterobacter cloacae 117029 assessed as reduction in bacterial growth after 18 hrs in presence of cefiderocol by microbroth dilution method; format: functional; summary of the method: as §4
Enterobacter cloacae [18] = assay: Antibacterial activity against Enterobacter cloacae 118564 assessed as reduction in bacterial growth after 18 hrs in presence of cefiderocol by microbroth dilution method; format: functional; summary of the method: as §4
Enterobacter cloacae [19] = assay: Antibacterial activity against Enterobacter cloacae 118564 assessed as potentiation of cefiderocol antibacterial activity by measuring FIC after 18 hrs by microbroth dilution method; format: functional; summary of the method: as §4
Pseudomonas aeruginosa [20] = assay: Potentiation of moxifloxacin-induced antibiotic activity against Pseudomonas aeruginosa PA260 assessed as MIC fold reduction in ID-CAMHB condition at 8 ug/ml after 18 hrs by microbroth dilution method; format: functional, organism-based; conditions: dose 8.0 µg/ml

SMILES: NC[C@H]1O[C@H](O[C@H]2[C@H](OCCCCc3cn(-c4ccc(NC(=O)c5cc(Cl)ccc5O)cc4)nn3)[C@@H](O[C@H]3O[C@H](CO)[C@@H](O)[C@H](N)[C@H]3O)[C@H](N)C[C@@H]2N)[C@H](N)C[C@@H]1O
- fold change (FC) (Acinetobacter baumannii [1]): 4
- fold change (FC) (Pseudomonas aeruginosa [2]): 4
- fold change (FC) (Pseudomonas aeruginosa [3]): 4
- fold change (FC) (Pseudomonas aeruginosa [4]): 4
- fold change (FC) (Acinetobacter baumannii [5]): 4
- fold change (FC) (Acinetobacter baumannii [6]): 4
- MIC (Staphylococcus aureus): > 128 µg/mL
- Activity (Pseudomonas aeruginosa [7]): Active
- Activity (Pseudomonas aeruginosa [8]): Active
- MIC (Pseudomonas aeruginosa [9]): > 128 µg/mL
- MIC (Pseudomonas aeruginosa [10]): 32 µg/mL (≈ 38.3 µM)
- MIC (Pseudomonas aeruginosa [11]): 2 µg/mL
- FIC (Pseudomonas aeruginosa [12]): 0.063
- MIC (Escherichia coli [13]): > 128 µg/mL
- MIC (Klebsiella pneumoniae): > 128 µg/mL
- MIC (Escherichia coli [14]): 0.25 µg/mL
- MIC (Escherichia coli [15]): 1 µg/mL
- MIC (Escherichia coli [16]): 8 µg/mL
- MIC (Enterobacter cloacae [17]): 4 µg/mL
- MIC (Enterobacter cloacae [18]): 0.25 µg/mL
- FIC (Enterobacter cloacae [19]): 1
- Activity (Pseudomonas aeruginosa [20]): Active
